Assay type in all cases: functional
Experiment [1] in a line: Selectivity ratio of GI50 for human KB cells to GI50 for multidrug-resistant P-gp expressing human KBVIN cells. The procedure, abridged:
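Ratio of GI50 in parental KB to GI50 in P-gp-overexpressing KB-VIN. […] KB-VIN cells were grown 7–10 days without vincristine before the assay.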

The nature of experiment [2]: Antiproliferative activity against multidrug-resistant P-gp expressing human KBVIN cells by sulforhodamine B assay. The procedure, abridged: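 Vincristine-resistant KB subline kept in 100 nM vincristine, then grown 7–10 days without it before testing. RPMI 1640 with 10% FBS, 37 °C, 5% CO2. 3–5 × 10³ cells/well exposed 72 h to a concentration series, paclitaxel as assay control. SRB staining after TCA fixation, A515 read. GI50 is the 50% absorbance reduction versus untreated cells; three or more experiments.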
For orientation: In SRB staining, fixed cells bind dye roughly in proportion to their protein.

In experiment [3] the test system is KB. Briefly: Antiproliferative activity against human KB cells by sulforhodamine B assay. The procedure, abridged:
(§1)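 Cells in RPMI 1640 (25 mM HEPES, 2 mM L-glutamine, 10% heat-inactivated FBS, antibiotics) at 37 °C, 5% CO2. Seeded at 3–5 × 10³/well with graded concentrations, paclitaxel as assay control, for 72 h. TCA-fixed, stained with 0.04% SRB, dye dissolved in 10 mM Tris, A515 read. GI50 is the concentration halving absorbance versus untreated cells; three or more experiments.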

The test system of experiment [4] is A549. The experiment in a line: Antiproliferative activity against human A549 cells by sulforhodamine B assay. The procedure, abridged: as §1
Experiment [5] has as its system DU-145. Briefly: Antiproliferative activity against human DU145 cells by sulforhodamine B assay. In a few lines:
as §1

As a reminder, the GI50 is the concentration giving 50% growth inhibition. In the case of `C=C1[C@H]2C[C@H]3C4N5C[C@]6(C)CCC[C@]47[C@H]([C@H]2OC(=O)/C=C/c2ccccc2)C3(C[C@]5(O)[C@H]67)[C@@H]1O`, the RatioGI50 in experiment [1] was 1.1. The GI50 turned out to be 6.4 µM in experiment [2], 7 µM in experiment [3], 8.4 µM in experiment [4] and 6.5 µM in experiment [5].
For `C=C1[C@H]2C[C@@H]3C4N5C[C@]6(C)CCC[C@@]47[C@@H]6[C@@H]5C[C@]3([C@@H]1OC(=O)c1ccc(OC)cc1)[C@H]7[C@H]2OC(=O)c1ccc(OC)cc1`, in that order: 1, 5.2 µM, 5.3 µM, 6.7 µM and 7.1 µM.
`C=C1[C@H]2C[C@@H]3C4N5C[C@]6(C)CCC[C@@]47[C@@H]6[C@@H]5C[C@]3([C@@H]1O)[C@H]7[C@H]2OC(=O)c1ccc([N+](=O)[O-])cc1`: the RatioGI50 in experiment [1] was determined as 10. Also, the GI50 in experiment [2], in experiment [3], in experiment [4] and in experiment [5] was 10 µM throughout.
Take `C=C1[C@H]2C[C@@H]3C4N5C[C@]6(C)CCC[C@@]47[C@@H]6[C@@H]5C[C@]3([C@@H]1OC(=O)c1ccc([N+](=O)[O-])cc1)[C@H]7[C@H]2O`: the RatioGI50 in experiment [1] was over 20. The GI50 in experiment [2], in experiment [3], in experiment [4] and in experiment [5] was over 20 µM each time.
With `C=C1[C@H]2C[C@@H]3C4N5C[C@]6(C)CCC[C@@]47[C@@H]6[C@@H]5C[C@]3([C@@H]1OC(=O)c1ccc([N+](=O)[O-])cc1)[C@H]7[C@H]2OC(=O)c1ccc([N+](=O)[O-])cc1`, the RatioGI50 in experiment [1] is 0.96. The GI50 is 5.5 µM in experiment [2], 5.3 µM in experiment [3], 6.9 µM in experiment [4] and 1 µM in experiment [5].
For `C=C1[C@H]2C[C@@H]3C4N5C[C@]6(C)CCC[C@@]47[C@@H]6[C@@H]5C[C@]3([C@@H]1O)[C@H]7[C@H]2OC(=O)c1ccccc1C(F)(F)F`, in that order: over 20, over 20 µM, over 20 µM, over 20 µM and over 20 µM.
Take `C=C1[C@H]2C[C@@H]3C4N5C[C@]6(C)CCC[C@@]47[C@@H]6[C@@H]5C[C@]3([C@@H]1O)[C@H]7[C@H]2OC(=O)c1cccc(C(F)(F)F)c1`: the RatioGI50 in experiment [1] is on record as over 20. In addition, the concentration for 50% growth inhibition (GI50) in experiment [2], in experiment [3], in experiment [4] and in experiment [5] was over 20 µM throughout.
For `C=C1[C@H]2C[C@@H]3C4N5C[C@]6(C)CCC[C@@]47[C@@H]6[C@@H]5C[C@]3([C@@H]1O)[C@H]7[C@H]2OC(=O)c1ccc(C(F)(F)F)cc1`, the RatioGI50 in experiment [1] came to 10. In addition, the 50% growth inhibitory concentration (GI50) in experiment [2], in experiment [3], in experiment [4] and in experiment [5] was 10 µM throughout.
As for `C=C1[C@H]2C[C@@H]3C4N5C[C@]6(C)CCC[C@@]47[C@@H]6[C@@H]5C[C@]3([C@@H]1O)[C@H]7[C@H]2OC(=O)c1ccc(OC(F)(F)F)cc1`, the RatioGI50 in experiment [1] was found to be 10. For the same compound, the concentration for 50% growth inhibition (GI50) in experiment [2], in experiment [3], in experiment [4] and in experiment [5] was 10 µM in each case.
Regarding `C=C1[C@H]2C[C@@H]3C4N5C[C@]6(C)CCC[C@@]47[C@@H]6[C@@H]5C[C@]3([C@@H]1O)[C@H]7[C@H]2OC(=O)c1cccnc1`, the RatioGI50 in experiment [1] is on record as over 20. The concentration for 50% growth inhibition (GI50) in experiment [2], in experiment [3], in experiment [4] and in experiment [5] was over 20 µM throughout.
As for `C=C1[C@H]2C[C@@H]3C4N5C[C@]6(C)CCC[C@@]47[C@@H]6[C@@H]5C[C@]3([C@@H]1O)[C@H]7[C@H]2OC(=O)c1ccc(F)cc1`, in experiment [1], the RatioGI50 is listed as over 20. For the same compound, the GI50 in experiment [2], in experiment [3], in experiment [4] and in experiment [5] was over 20 µM throughout.
In the case of `C=C1[C@H]2C[C@@H]3C4N5C[C@]6(C)CCC[C@@]47[C@@H]6[C@@H]5C[C@]3([C@@H]1OC(=O)c1ccc(F)cc1)[C@H]7[C@H]2O`, the RatioGI50 in experiment [1] was over 20. For the same compound, the GI50 in experiment [2], in experiment [3], in experiment [4] and in experiment [5] was over 20 µM in each case.
As for `C=C1[C@H]2C[C@@H]3C4N5C[C@]6(C)CCC[C@@]47[C@@H]6[C@@H]5C[C@]3([C@@H]1OC(=O)c1ccc(F)cc1)[C@H]7[C@H]2OC(=O)c1ccc(F)cc1`, the RatioGI50 in experiment [1] came out at 0.73. Further, the concentration for 50% growth inhibition (GI50) in experiment [2] was 7.1 µM; in experiment [3] it was 5.2 µM; in experiment [4], 8.1 µM; in experiment [5], 6.8 µM.
The like results for `C=C1[C@H]2C[C@@H]3C4N5C[C@]6(C)CCC[C@@]47[C@@H]6[C@@H]5C[C@]3([C@@H]1OC(=O)/C=C/c1cccc(C(F)(F)F)c1)[C@H]7[C@H]2OC(=O)/C=C/c1cccc(C(F)(F)F)c1` were, in that order, 1.3, 3.1 µM, 4.1 µM, 5.5 µM and 6.2 µM.
For `C=C1[C@H]2C[C@@H]3C4N5C[C@]6(C)CCC[C@@]47[C@@H]6[C@@]5(O)C[C@]3([C@@H]1OC(=O)/C=C/c1ccccc1)[C@H]7[C@H]2O`, in that order: over 20, over 20 µM, over 20 µM, over 20 µM and over 20 µM.
The like results for `C=C1[C@H]2C[C@@H]3C4N(C(=O)/C=C/c5ccccc5)C[C@]5(C)CCC[C@@]46[C@@H]5C(=O)C[C@]3([C@@H]1O)[C@H]6[C@H]2O` (stereo not given in full) were, in that order, over 20, over 20 µM, over 20 µM, over 20 µM and over 20 µM.
In the case of `C=C1[C@H]2C[C@@H]3C4N5C[C@]6(C)CCC[C@@]47[C@@H]6[C@@]5(O)C[C@]3([C@@H]1O)[C@H]7[C@H]2OC(=O)C(C)(C)C`, the RatioGI50 in experiment [1] was over 20. Moreover, the 50% growth inhibitory concentration (GI50) in experiment [2], in experiment [3], in experiment [4] and in experiment [5] was over 20 µM each time.
For the compound `C=C1[C@H]2C[C@@H]3C4N5C[C@]6(C)CCC[C@@]47[C@@H]6[C@@]5(O)C[C@]3([C@@H]1O)[C@H]7[C@H]2OC(=O)c1cccnc1`, the RatioGI50 in experiment [1] was over 20. In addition, the 50% growth inhibitory concentration (GI50) in experiment [2], in experiment [3], in experiment [4] and in experiment [5] was over 20 µM in each case.
As for `C=C1[C@H]2C[C@@H]3C4N5C[C@]6(C)CCC[C@@]47[C@@H]6[C@@]5(O)C[C@]3([C@@H]1OC(=O)c1cccnc1)[C@H]7[C@H]2O`, in experiment [1], the RatioGI50 is over 20. The concentration for 50% growth inhibition (GI50) in experiment [2], in experiment [3], in experiment [4] and in experiment [5] was over 20 µM in each case.
Regarding `C=C1[C@H]2C[C@@H]3C4N5C[C@]6(C)CCC[C@@]47[C@@H]6[C@@]5(O)C[C@]3([C@@H]1OC(=O)c1cccnc1)[C@H]7[C@H]2OC(=O)c1cccnc1`, the RatioGI50 in experiment [1] is over 20. Besides, the concentration for 50% growth inhibition (GI50) in experiment [2], in experiment [3], in experiment [4] and in experiment [5] was over 20 µM in each case.
`C=C1[C@H]2C[C@@H]3C4N5C[C@]6(C)CCC[C@@]47[C@@H]6[C@@]5(O)C[C@]3([C@@H]1OC(=O)CC)[C@H]7[C@H]2O`: in experiment [1], the RatioGI50 is given as over 20. Further, the GI50 in experiment [2], in experiment [3], in experiment [4] and in experiment [5] was over 20 µM each time.
For `C=C1[C@H]2C[C@@H]3C4N5C[C@]6(C)CCC[C@@]47[C@@H]6[C@@]5(O)C[C@]3([C@@H]1OC(=O)CC)[C@H]7[C@H]2OC(=O)CC`, in experiment [1], the RatioGI50 is recorded as over 20. Besides, the concentration for 50% growth inhibition (GI50) in experiment [2], in experiment [3], in experiment [4] and in experiment [5] was over 20 µM each time.
Turning to `C=C1[C@H]2C[C@@H]3C4N5C[C@]6(C)CCC[C@@]47[C@@H]6[C@@]5(O)C[C@]3([C@@H]1O)[C@H]7[C@H]2OC(c1ccccc1)(c1ccccc1)c1ccccc1`, the RatioGI50 in experiment [1] turned out to be 1.3. Further, the GI50 stood at 5.2 µM in experiment [2], 6.6 µM in experiment [3], 6.4 µM in experiment [4] and 6 µM in experiment [5].
As to `CC1[C@H]2C[C@@H]3C4N5C[C@]6(C)CCC[C@@]47[C@@H]6[C@@]5(O)C[C@]3([C@@H]1O)[C@H]7[C@H]2O` (stereo not given in full), the RatioGI50 in experiment [1] is over 20. Further, the GI50 in experiment [2], in experiment [3], in experiment [4] and in experiment [5] was over 20 µM each time.
Take `C=C1[C@H]2C[C@H]3C4N(Cc5ccccc5)C[C@]5(C)CCC[C@]46[C@H]([C@H]2O)C3(CC(=O)[C@H]56)[C@@H]1O` (stereo not given in full): the RatioGI50 in experiment [1] is given as over 20. In addition, the GI50 in experiment [2], in experiment [3], in experiment [4] and in experiment [5] was over 20 µM in each case.

(Values after ChEMBL document CHEMBL3400028, “Evaluation of Aconitum diterpenoid alkaloids as antiproliferative agents” (2015).)
